These results are taken from ChEMBL document CHEMBL1140288, “First synthesis and evaluation of the inhibitory effects of aza analogues of TSAO on HIV-1 replication” (J Med Chem, 2005).

Molecules are shown by their SMILES.

Broadly, the EC50 is the midpoint of the concentration-response curve. The CC50 is the concentration that lowers cell viability or growth by half. High values mean lower toxicity to the cells, low ones greater toxicity to the cells.

Test [1] deals with Human immunodeficiency virus 1. The test can be described thus: Concentration of compound inhibiting Tyr181Cys mutant HIV-1(IIIB) induced cytopathicity in CEM cell culture by 50%. It is filed as functional, organism-based. The conditions noted are these: Human immunodeficiency virus 1, CCRF-CEM. Put shortly:
(§1)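 CEM cells at 4 × 10⁵ per mL infected at ~100 CCID₅₀ per mL of cell suspension, then mixed 1:1 with compound dilutions in microtiter wells. Giant cell formation was scored microscopically after 4 days. EC₅₀ is the concentration inhibiting virus-induced cytopathicity by 50%. Mutant HIV-1(IIIB) RT strains were selected as described previously.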

Test [2] relates to CCRF-CEM. Nature of the test: Concentration of compound required to inhibit HIV-1(IIIB) induced cytopathicity in CEM cell culture by 50%. It is filed as functional, cell-based. The conditions noted are these: Homo sapiens. Put shortly: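 CEM cells at 4 × 10⁵ per mL were infected with HIV-1(III_B) at ∼100 CCID₅₀ per mL and mixed 1:1 with serial compound dilutions. Giant cell formation was scored microscopically after 4 days. EC₅₀ was taken as the concentration giving 50% inhibition of virus-induced cytopathicity.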
A general note: Protection from cytopathic effect is a common read-out in antiviral testing.

Test [3] has as its system CCRF-CEM. The test can be described thus: Concentration of compound required to inhibit HIV-2 (ROD) induced cytopathicity in CEM cell culture by 50%. Type of test: functional, cell-based. To be noted: Homo sapiens. Put shortly:
as §1

Test [4] has as its system MT4. Nature of the test: Concentration of compound required to inhibit HIV-1(IIIB) induced cytopathicity in MT-4 cell culture by 50%. Type of test: functional, cell-based. To be noted: Homo sapiens. Put shortly: (§2)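 MT-4 cells at 3 × 10⁵ per mL were infected with HIV-1(III_B) or HIV-2(ROD) at ∼100 CCID₅₀ per mL, then mixed 1:1 with compound dilutions. After 4 days, viability was read by the MTT method. EC₅₀ was taken as the concentration giving 50% protection against HIV-induced cytopathicity.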

For test [5], the system named is MT4. Nature of the test: Concentration of compound required to inhibit HIV-2 (ROD) induced cytopathicity in MT-4 cell culture by 50%. To be noted: Homo sapiens. It is filed as functional, cell-based. The method, boiled down:
as §2

Test [6] can be described thus: Concentration of compound required to reduce by 50% the number of viable cells in mock infected CEM cell cultures. It is filed as functional. The conditions noted are these: Homo sapiens, CCRF-CEM. Put shortly: (§3)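 Mock-infected CEM cells (4 × 10⁵ per mL) or MT-4 cells (3 × 10⁵ per mL) were exposed to serial compound dilutions for 4 days. CC₅₀ was the concentration reducing the number of viable cells by 50%.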

The test system of test [7] is MT4. The test can be described thus: Concentration of compound required to reduce by 50% the number of viable cells in mock infected MT-4 cell cultures. Type of test: functional. To be noted: Homo sapiens. The method, boiled down:
as §3

Test [8] relates to CCRF-CEM. The test can be described thus: Concentration of compound inhibiting Glu138-Lys mutant HIV-1(IIIB) induced cytopathicity in CEM cell culture by 50%. Type of test: functional, cell-based. To be noted: Homo sapiens. The method, boiled down: as §1
Test [9] relates to CCRF-CEM. Nature of the test: Concentration of compound inhibiting Lys103-Asn mutant HIV-1(IIIB) induced cytopathicity in CEM cell culture by 50%. Type of test: functional, cell-based. The conditions noted are these: Homo sapiens. The method, boiled down:
as §1

Test [10] relates to CCRF-CEM. Nature of the test: Concentration of compound inhibiting Tyr181- Cys mutant HIV-1(IIIB) induced cytopathicity in CEM cell culture by 50%. Type of test: functional, cell-based. The conditions noted are these: Homo sapiens. Put shortly:
as §1

As to `Cc1cn([C@@H]2O[C@H](CO[Si](C)(C)C(C)(C)C)[C@]3(C(N)=CS(=O)(=O)N3C)[C@H]2O[Si](C)(C)C(C)(C)C)c(=O)[nH]c1=O`, the EC50 in test [1] was over 10 µM; in test [2], 3.5 µM; in test [3], over 10 µM; in test [4], 1.6 µM; in [5], over 20 µM. Besides, the CC50 stood at 21.6 µM in test [6] and 19 µM in test [7].
As to `Cc1cn([C@@H]2O[C@H](CO[Si](C)(C)C(C)(C)C)[C@]3(C(N)=CS(=O)(=O)N3C)[C@H]2O[Si](C)(C)C(C)(C)C)c(=O)n(C(=O)OC(C)(C)C)c1=O`, the EC50 in test [1] was over 10 µM; in test [2], 3.5 µM; in test [3], over 10 µM; in test [4] it was 1.8 µM; in [5] it was over 20 µM. The CC50 in test [6] turned out to be 20.6 µM; in test [7] it was 20 µM.
For `Cc1cn([C@@H]2O[C@H](CO[Si](C)(C)C(C)(C)C)[C@@]3(OS(=O)(=O)C=C3N)[C@H]2O[Si](C)(C)C(C)(C)C)c(=O)[nH]c1=O`, the EC50 is 4.6 µM in test [8]; 0.4 µM in test [9]; 3 µM in test [10]; 0.06 µM in test [2]; over 4 µM in test [3]; 0.06 µM in [4]. The EC50 in [5] was over 20 µM. For the same compound, the CC50 in test [6] stood at 16 µM; in test [7] it was 14 µM.
With `Cc1cn([C@@H]2O[C@H](CO[Si](C)(C)C(C)(C)C)[C@@]3(NS(=O)(=O)C=C3N)[C@H]2O[Si](C)(C)C(C)(C)C)c(=O)n(C)c1=O`, the EC50 in test [8] is over 10 µM; in test [9] it was 4 µM; in test [1], over 10 µM; in test [2], 0.22 µM. In addition, the CC50 in test [6] came out at 5.8 µM.
`CCn1c(=O)c(C)cn([C@@H]2O[C@H](CO[Si](C)(C)C(C)(C)C)[C@@]3(NS(=O)(=O)C=C3N)[C@H]2O[Si](C)(C)C(C)(C)C)c1=O`: the EC50 in [8] is over 2 µM; in [9], over 2 µM; in [1], over 2 µM; in [2] it was 0.31 µM. This compound had a CC50 in test [6] of 4.9 µM.
`Cc1cn([C@@H]2O[C@H](CO[Si](C)(C)C(C)(C)C)[C@@]3(NS(=O)(=O)C=C3N)[C@H]2O[Si](C)(C)C(C)(C)C)c(=O)n(C(=O)OC(C)(C)C)c1=O`: the concentration for a half-maximal effect (EC50) was 5 µM in [9], 0.43 µM in test [2], over 10 µM in test [3] and 0.13 µM in test [4]. Further, the CC50 in test [6] came out at 21.2 µM; in [7] it was 19 µM.
`Cc1cn([C@@H]2O[C@H](CO[Si](C)(C)C(C)(C)C)[C@]3(C(N)=CS(=O)(=O)N3C)[C@H]2O[Si](C)(C)C(C)(C)C)c(=O)n(C)c1=O`: the EC50 in [1] is over 250 µM; in [2], 2.5 µM; in test [3], over 250 µM; in [4] it was 0.66 µM; in test [5], over 200 µM. In addition, the CC50 in test [6] was over 250 µM; in test [7] it was over 200 µM.
`Cc1cn([C@@H]2O[C@H](CO[Si](C)(C)C(C)(C)C)[C@@]3(NS(=O)(=O)C=C3N)[C@H]2O[Si](C)(C)C(C)(C)C)c(=O)[nH]c1=O`: the concentration giving a half-maximal response (EC50) in [1] was over 10 µM; in [2], 0.33 µM; in test [3], over 10 µM; in [4], 0.53 µM; in test [5] it was over 100 µM. Moreover, the CC50 in test [6] stood at 19.1 µM; in test [7], 105 µM.
